Laboratory results published in PMC8961603 (RSC Advances, 2022).
Converted amounts (≈) assume the structure as drawn. “Also recorded” adds a separate entry of the source.

Tests used:
Vero cells = experiment: In vitro cytotoxicity assay; assay type: cell-based; details: MTT
[1] = test system: third stage instar larvae of Aedes aegypti; experiment: Larvicidal bioassay; assay type: in vivo; details: for larvicidal activity (in words): 24, 48 and 72 h exposure, 50-250 μg ml^−1
[2] = In vitro cytotoxicity assay; assay type: cell-based; details: African green monkey, Vero cells, Vero IC50 cytotoxicity, MTT
[3] = test system: Aedes aegypti larvae (midgut); experiment: Histopathological analysis of larvae; assay type: in vivo; details: 72 h exposure
[4] = test system: human blood cells (red blood cell suspension); experiment: Haemolytic assay; assay type: cell-based
Procedure, shortened: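 Fresh anticoagulated human blood spun 10 min at 2000 rpm; pellet resuspended in 0.9% NaCl to a 2% v/v red cell suspension. Cells incubated with test compound at 25, 50 or 100 μg ml−1 for 1 h at 37 °C, 5% CO2. Haemoglobin release read at 540 nm. Controls were 1% v/v NaOH for complete lysis and 0.9% NaCl for none. Percent haemolysis was calculated.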

[5] = larvicidal LC50 used in QSAR training set, exposure time not given
[6] = 24 h exposure, log probit analysis
[7] = 48 h exposure, log probit analysis
[8] = 72 h exposure, log probit analysis
[9] = Aedes aegypti, 24 h, 24 h exposure, log probit analysis
[10] = Aedes aegypti, 48 h, 48 h exposure, log probit analysis
[11] = Aedes aegypti, 72 h, 72 h exposure, log probit analysis

Q: For “1-[(E)-2-Phenylethenyl]-2-{[(3,4,5-trimethoxy phenyl) methylidene] amino}-2,5-dihydro-1H-1,2,4-triazole-3-thiol [CA 5]”, which “Vero IC50 cytotoxicity” value (Vero cells) is on record?
A: 223 ± 0.05 µg/mL

Q: For “2-(3-Methylphenyl)-5-[(E)-2-phenylethenyl]-5,6-dihydro[1,2,4]triazolo[5,1-b][1,3,4]thia diazole [CATD 4]”, which LC50 [1, 5] is on record?
A: 0.15 µM

Q: And the “Vero IC50 cytotoxicity” value (Vero cells)?
A: 252 ± 0.20 µg/mL

Q: With “2-{[(4-Chlorophenyl) methylidene] amino}-1-[(E)-2-phenylethenyl]-2,5-dihydro-1H-1,2,4-triazole-3-thiol [CA 1]” as the molecule, how does the LC50 [1, 5] read?
A: 0.13 µM

Q: And the “Vero IC50 cytotoxicity” value (Vero cells)?
A: 309 ± 0.21 µg/mL

Q: With Nc1ccc(/C=C/C(=O)NNc2ccc([N+](=O)[O-])cc2[N+](=O)[O-])cc1 [ACA 1, (2E)-3-(4-Aminophenyl)-N′-(2,4-dinitrophenyl)prop-2-enehydrazide] as the molecule, how does the IC50 [2] read?
A: 285 ± 0.05 µg/mL (≈ 830 µM)

Q: With NC(=S)NNC(=O)/C=C/c1ccc(N)cc1 [ACA 3, 2-[(2E)-3-(4-Aminophenyl)prop-2-enoyl]hydrazine-1-carbothioamide] as the molecule, how does the IC50 [2] read?
A: 254 ± 0.03 µg/mL (≈ 1070 µM)

Q: For COc1cc(C=NN2C(S)=NCN2/C=C/c2ccccc2)ccc1O [CA 7, 2-Methoxy-4-[({2-[(E)-2-phenylethenyl]-5-sulfanyl-2,3-dihydro-1H-1,2,4-triazol-1-yl}imino)methyl] phenol], which IC50 [2] is on record?
A: 295 ± 0.04 µg/mL (≈ 832 µM)

Q: For O=[N+]([O-])c1ccc(C=NN2C(S)=NCN2/C=C/c2ccccc2)cc1 [CA 9, 2-{[(4-Nitrophenyl)methylidene]amino}-1-[(E)-2-phenylethenyl]-2,5-dihydro-1H-1,2,4-triazole-3-thiol], which IC50 [2] is on record?
A: 235 ± 0.05 µg/mL (≈ 665 µM)

Q: With SC1=NCN(/C=C/c2ccccc2)N1N=Cc1ccc(Br)cc1 [CA 10, 2-{[(4-Bromophenyl)methylidene]amino}-1-[(E)-2-phenylethenyl]-2,5-dihydro-1H-1,2,4-triazole-3-thiol] as the molecule, how does the LC90 [1, 6] read?
A: 210.414 ppm

Q: And the LC90 [1, 7]?
A: 172.096 ppm

Q: What about the LC90 [1, 8] of the same molecule?
A: 122.913 ppm

Q: What about the LC50 [1, 9] of the same molecule?
A: 156 µg/mL

Q: What about the LC50 [1, 10] of the same molecule?
A: 121 µg/mL

Q: And the LC50 [1, 11]?
A: 50.3 µg/mL

Q: And the IC50 [2]?
A: 241 ± 0.01 µg/mL (≈ 622 µM)

Q: For CN(C)c1ccc(/C=C/C=NN2C(S)=NCN2/C=C/c2ccccc2)cc1 [CA 11, 2-({(2E)-3-[4-(Dimethylamino)phenyl]prop-2-en-1-ylidene}amino)-1-[(E)-2-phenylethenyl]-2,5-dihydro-1H-1,2,4-triazole-3-thiol], which IC50 [2] is on record?
A: 229 ± 0.02 µg/mL (≈ 607 µM)

Q: For Cc1cccc(C2=NN3C(=NCN3/C=C/c3ccccc3)S2)c1 [CATD 2, 2-(3-Methylphenyl)-5-[(E)-2-phenylethenyl]-5,6-dihydro[1,2,4]triazolo[5,1-b][1,3,4]thiadiazole], which “larvicidal activity (in words)” value [1] is on record?
A: effectively showed larvicidal activity

Q: What about the LC90 [1, 6] of the same molecule?
A: 311.453 ppm

Q: What about the LC90 [1, 7] of the same molecule?
A: 241.010 ppm

Q: What about the LC90 [1, 8] of the same molecule?
A: 179.532 ppm

Q: What about the LC50 [1, 9] of the same molecule?
A: 187 µg/mL

Q: What about the LC50 [1, 10] of the same molecule?
A: 132 µg/mL

Q: What about the LC50 [1, 11] of the same molecule?
A: 86.6 µg/mL

Q: And the IC50 [2]?
A: 218 ± 0.02 µg/mL (≈ 680 µM)

Q: What about the “histopathological findings in larvae” value [3] of the same molecule?
A: severe lesions that primarily affected the midgut epithelium

Q: And the “Hemolytic (%)” value ([4]; Conc. 25 PPM)?
A: 4.605%

Q: And the “Hemolytic (%)” value ([4]; Conc. 50 PPM)?
A: 5.367%

Q: What about the “Hemolytic (%)” value ([4]; Conc. 100 PPM) of the same molecule?
A: 5.759%

Q: Which IC50 [2] does the source give for Oc1ccc(C2=NN3C(=NCN3/C=C/c3ccccc3)S2)cc1O [CATD 3, 4-{5-[(E)-2-Phenylethenyl]-5,6-dihydro[1,2,4]triazolo[5,1-b][1,3,4]thiadiazol-2-yl}benzene-1,2-diol] here?
A: 270 ± 0.2 µg/mL (≈ 798 µM)

Q: For CC(=O)OCC(CCn1cnc2cnc(N)nc21)COC(C)=O [FMCV, Famciclovir, reference compound], which LC90 [1, 7] is on record?
A: 241.010 ppm

Q: What about the LC90 [1, 8] of the same molecule?
A: 179.532 ppm

Q: What about the LC50 [1, 9] of the same molecule?
A: 248 µg/mL

Q: What about the LC50 [1, 10] of the same molecule?
A: 203 µg/mL

Q: And the LC50 [1, 11]?
A: 139 µg/mL

Q: And the IC50 [2]?
A: 270 ± 0.2 µg/mL (≈ 840 µM)

Q: And the “Hemolytic (%)” value ([4]; Conc. 25 PPM)?
A: 4.802%

Q: And the “Hemolytic (%)” value ([4]; Conc. 50 PPM)?
A: 6.448%

Q: What about the “Hemolytic (%)” value ([4]; Conc. 100 PPM) of the same molecule?
A: 8.901%

Q: For CC(C)=CCc1c(O)cc(O)c2c1O[C@H](c1ccccc1)CC2=O [Glabranin, reference compound], which LC90 [1, 6] is on record?
A: 311.453 ppm

Q: What about the LC90 [1, 7] of the same molecule?
A: 241.010 ppm

Q: And the LC90 [1, 8]?
A: 179.532 ppm

Q: And the LC50 [1, 9]?
A: 258 µg/mL

Q: What about the LC50 [1, 10] of the same molecule?
A: 199 µg/mL

Q: And the LC50 [1, 11]?
A: 140 µg/mL

Q: What about the IC50 [2] of the same molecule?
A: 252 ± 0.2 µg/mL (≈ 777 µM)

Q: And the “Hemolytic (%)” value ([4]; Conc. 25 PPM)?
A: 2.326%

Q: And the “Hemolytic (%)” value ([4]; Conc. 50 PPM)?
A: 4.713%

Q: And the “Hemolytic (%)” value ([4]; Conc. 100 PPM)?
A: 5.217%

Q: With “(2E)-3-(4-Aminophenyl)-N′-(2,4-dinitrophenyl)prop-2-enehydrazide [ACA 4]” as the molecule, how does the “larvicidal activity (in words)” value [1] read?
A: slow mortality; also recorded: effectively showed larvicidal activity

Q: And the LC50 [1, 6]?
A: 101.176 ppm

Q: What about the LC90 [1, 6] of the same molecule?
A: 358.428 ppm

Q: And the LC50 [1, 7]?
A: 88.823 ppm

Q: What about the LC90 [1, 7] of the same molecule?
A: 323.217 ppm

Q: What about the LC50 [1, 8] of the same molecule?
A: 47.347 ppm

Q: What about the LC90 [1, 8] of the same molecule?
A: 240.784 ppm

Q: What about the LC50 [1, 5] of the same molecule?
A: 0.10 µM

Q: And the “Vero IC50 cytotoxicity” value (Vero cells)?
A: 328 ± 0.02 µg/mL

Q: What about the “histopathological findings in larvae” value [3] of the same molecule?
A: severe lesions that primarily affected the midgut epithelium

Q: And the “Hemolytic (%)” value ([4]; Conc. 25 PPM)?
A: 1.736%

Q: And the “Hemolytic (%)” value ([4]; Conc. 50 PPM)?
A: 2.122%

Q: And the “Hemolytic (%)” value ([4]; Conc. 100 PPM)?
A: 3.460%
